Measured values taken from ChEMBL document CHEMBL3112476, “Inhibition of IκB kinase-β and IκB kinase-α by heterocyclic adamantyl arotinoids” (Bioorg Med Chem, 2014).

How the values were obtained:
[1] = target: T1, Retinoic acid receptor RXR-alpha (Homo sapiens) (UniProt P19793); assay: Agonist activity at recombinant GST-tagged RXRalpha LBD (unknown origin) assessed as induction of biotinylated SRC-1-676-700 coactivator recruitment after 4 hrs by TR-FRET assay
T1 sequence (whole entry): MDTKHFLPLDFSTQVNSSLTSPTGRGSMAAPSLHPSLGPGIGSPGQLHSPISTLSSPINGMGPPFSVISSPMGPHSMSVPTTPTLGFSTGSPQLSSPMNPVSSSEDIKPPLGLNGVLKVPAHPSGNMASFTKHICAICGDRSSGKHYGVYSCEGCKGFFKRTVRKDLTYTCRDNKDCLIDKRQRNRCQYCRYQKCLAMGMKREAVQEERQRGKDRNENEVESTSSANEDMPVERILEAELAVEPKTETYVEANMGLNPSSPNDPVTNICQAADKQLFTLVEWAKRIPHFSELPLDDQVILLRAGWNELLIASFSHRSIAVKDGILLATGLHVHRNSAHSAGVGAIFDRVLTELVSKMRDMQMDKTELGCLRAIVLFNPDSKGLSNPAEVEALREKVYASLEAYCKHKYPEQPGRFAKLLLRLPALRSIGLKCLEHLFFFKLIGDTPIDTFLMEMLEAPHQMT
Summary of the method: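 5 nM GST-RXRα LBD was incubated with 150 nM biotin-SRC-1 676-700 peptide at room temperature in binding buffer (25 mM Hepes pH 7.4, 100 mM NaCl, 0.025% BSA, 5% glycerol, 0.005% Tween-20, 2.5 mM DTT; ≤1% DMSO). Detection used 2 nM Eu-anti-GST plus 37.5 nM streptavidin-allophycocyanin. The 665/615 nm ratio was read at 4 h and expressed as Delta F% versus no-receptor control.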

[2] = target: T1, Retinoic acid receptor RXR-alpha (Homo sapiens); assay: Agonist activity at recombinant GST-tagged RXRalpha LBD (unknown origin) assessed as induction of fluorescein labeled D22 coactivator recruitment after 4 hrs by TR-FRET assay
Summary of the method: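 5 nM GST-RXRα LBD was incubated with 150 nM fluorescein-D22 peptide at room temperature in Hepes pH 7.4 binding buffer (≤1% DMSO), with 2 nM Tb-anti-GST antibody. The 520/495 nm TR-FRET ratio was read after 4 h and reported as Delta F% relative to samples lacking receptor.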

[3] = target: T1, Retinoic acid receptor RXR-alpha (Homo sapiens); assay: Agonist activity at Gal4-fused RXRalpha (unknown origin) transfected in HEK293 cells assessed as induction of transcriptional activity at 4 uM after 24 hrs by luciferase/beta-galactosidase reporter gene assay relative to CD3254; assay type: cell-based
Summary of the method: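 Gal4-RARα or Gal4-RXRα (10 ng) plus 2 ng β-galactosidase vector, calcium phosphate transfection into HEK-293 cells carrying a 5×UAS luciferase reporter. After 16 h, cells were washed and given 5% charcoal-treated FBS medium, then rested 2 h. Stimulation was with 4 µM compound or 0.1% DMSO; controls were 1 µM atRA (RARα) or 1 µM CD3254 (RXRα). Harvest was at 6 h (RARα) or 24 h (RXRα). Luciferase/β-gal ratio was expressed as fold over unstimulated cells. Data: 2 experiments, triplicate.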

Activity [1] | Activity [2] | max activation [3] | SMILES
Dose-dependent effect | Dose-dependent effect | – | COCCOCOc1cc(C)c(-c2ccc(CC(=O)O)cc2Cl)cc1C12CC3CC(CC(C3)C1)C2
– | – | 21% | COCCOCOc1ccc(-c2ncc(-c3ccc(C(=O)O)cc3)s2)cc1C12CC3CC(CC(C3)C1)C2
Dose-dependent effect | Dose-dependent effect | – | Cc1cc(O)c(C23CC4CC(CC(C4)C2)C3)cc1-c1ccc(/C=C/C(=O)O)cc1Cl
Dose-dependent effect | Dose-dependent effect | – | COCCOCOc1cc(C)c(-c2ccc3cc(C(=O)O)ccc3c2Cl)cc1C12CC3CC(CC(C3)C1)C2
Dose-dependent effect | Dose-dependent effect | – | COCCOCOc1cc(C)c(-c2ccc(/C=C/C(=O)O)cc2Cl)cc1C12CC3CC(CC(C3)C1)C2
